Assay outcomes: PubChem BioAssay, several laboratories
SENP7 inh = SENP7 protease inhibitors, primary screen, biochemical, luminescence, uHTS; inhibition, % at 5 µM; actives 1.5% (n = 330,000); AID 434973, 2010; recombinant SENP7, Z-RLRGG-aminoluciferin luminescence, 40 min;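 active means inhibition above about 50% at the single test dose, limit read from the data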;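 further: plate controls were DMSO with enzyme for no effect and no enzyme buffer wells for full effect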
SENP8 block-1 = SENP8 protease inhibitors, primary screen, biochemical, luminescence; purified SENP8, Z-RLRGG-aminoluciferin cleavage; Sentrin-specific protease 8 (Homo sapiens), Q96LD8; inhibition, % at 10 µM; AID 2540, 2010; actives 1.2% (n = 330,000); in the data active means inhibition above about 50%
Platelet DG rel = inhibitors of platelet dense granule secretion, primary screen, cell-based, MLPCN, human platelets; human platelet-rich plasma, SFLLRN dense granule ATP release, luminescence; inhibition, %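 (compounds screened at 7.5 µM in platelet-rich plasma)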; actives 0.22% (n = 300,000);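 active means mean replicate score, as percent of positive control, at or above 50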
SENP1 inh = human SENP1 catalytic domain inhibitors, primary screen, biochemical, FRET, uHTS; recombinant SENP1 catalytic domain, CyPet-SUMO1-YPet FRET cleavage; actives 0.21% (n = 360,000); Sentrin-specific protease 1 (Homo sapiens), Q9P0U3; inhibition, % at 10 µM;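 active means inhibition at least 30% at 10 µM, raw YFP signal under a set limit, fluorescence ratio 0.5 to 1.5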;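 further: 0% = enzyme with DMSO and 100% = no enzyme wells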
Target sequence (Q9P0U3 419-644 limits assumed): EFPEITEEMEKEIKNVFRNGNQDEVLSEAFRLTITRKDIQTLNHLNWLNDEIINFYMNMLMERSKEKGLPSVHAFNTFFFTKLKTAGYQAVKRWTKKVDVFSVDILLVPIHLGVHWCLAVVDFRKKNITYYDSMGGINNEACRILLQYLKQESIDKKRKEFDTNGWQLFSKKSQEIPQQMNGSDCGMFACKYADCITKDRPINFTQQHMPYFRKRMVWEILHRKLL
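System: Recombinant human SENP1 catalytic domain, His6-tagged | Incubation: Enzyme reaction for 50 min at room temperature, dark | Medium: Tris pH 8 with BME, BSA, NP40 and catalase | Also added: 25 nM SUMO1 FRET substrate | Compound: 10 µM single point, 0.5% DMSO | Measured by: FRET fluorescence in CFP and YFP emission channels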
SENP6 block = SENP6 protease inhibitors, primary screen, biochemical, luminescence, uHTS; Sentrin-specific protease 6 (Homo sapiens), Q9GZR1; Recombinant SENP6 catalytic domain, aminoluciferin luminescence; inhibition, % at 10 µM; actives 1.8% (n = 330,000); AID 2599, 2010;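 active means inhibition above about 50% at the single tested dose, limit read from the data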;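 further: plate controls were DMSO wells with enzyme for no effect and DMSO wells lacking enzyme for full effect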
Target sequence (Q9GZR1 628-1112 limits assumed): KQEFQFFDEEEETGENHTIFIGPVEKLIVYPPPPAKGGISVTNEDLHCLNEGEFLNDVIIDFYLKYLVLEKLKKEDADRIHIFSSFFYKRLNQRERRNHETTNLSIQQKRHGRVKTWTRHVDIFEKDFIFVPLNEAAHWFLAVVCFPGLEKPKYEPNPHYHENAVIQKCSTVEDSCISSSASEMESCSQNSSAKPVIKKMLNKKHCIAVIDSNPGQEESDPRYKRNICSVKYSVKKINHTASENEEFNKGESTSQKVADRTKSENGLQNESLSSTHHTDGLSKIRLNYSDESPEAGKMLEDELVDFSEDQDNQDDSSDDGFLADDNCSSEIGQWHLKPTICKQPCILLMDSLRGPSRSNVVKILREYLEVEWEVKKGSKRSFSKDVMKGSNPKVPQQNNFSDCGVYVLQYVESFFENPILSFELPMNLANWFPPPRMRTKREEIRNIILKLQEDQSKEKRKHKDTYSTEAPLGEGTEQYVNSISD
SENP8 block-2 = human SENP8 protease inhibitors, primary screen, biochemical, fluorescence, Nedd8 protein substrate, uHTS. recombinant SENP8. actives 0.64% (n = 360,000). Sentrin-specific protease 8 (Homo sapiens), Q96LD8. inhibition, % at 20 µM. AID 602440, 2012; in the data active means inhibition mostly above about 40%, no sharp cut-off; inactive means mostly below about 27%
SENP8 conf = human SENP8 protease inhibitors, confirmation, biochemical, Nedd8 protein substrate, single concentration | inhibition, % at 25 µM | purified SENP8, Nedd8-AMC/pro-Nedd8 cleavage fluorescence, 30 min | shares compounds with SENP8 block-2 | actives 15% (n = 1,400); in the data active means inhibition mostly above about 39%, no sharp cut-off; inactive means mostly below about 34%
The depositor's hits bear a star; i = inactive; x = no result given. Only some compounds are listed: those with a hit (about 2.6% of all), similar ones and a draw of the others.

SMILES | SENP7 inh | SENP8 block-1 | Platelet DG rel | SENP1 inh | SENP6 block | SENP8 block-2 | SENP8 conf
N#C/C(=C\C1=C(N2CCOCC2)C(=C/c2cccc([N+](=O)[O-])c2)/CC1)C(=O)Nc1ccccc1F | x | x | x | 81.7 | x | 47.9* | 19.4
COC(=O)c1ccc(C(=O)N2CCCC(CNC(=O)c3ccc(F)cc3)C2)cc1 (stereo not given) | 0.5 | -0.6 | -18.4 | 0.5 | 5.0 | 14.6 | x
CCN(CC)S(=O)(=O)c1cccc(C(=O)NCCCn2ccnc2)c1 | -3.5 | -0.4 | 3.5 | 2.4 | 2.6 | 41.7* | 17.3
CCOc1ccc(NC(=S)Nc2cc(OC)c(Cl)cc2OC)cc1 | 8.7 | 1.4 | 6.9 | -1.0 | 10.6 | 44.5* | 7.4
Cc1cccc(C(=O)O/N=C2\CCSc3ccc(C)cc32)c1 | 0.7 | 0.1 | 0.8 | -2.9 | 13.1 | -36.8 | x
O=C1CC(c2ccc(O)cc2)Oc2cc(O)cc(O)c21 (stereo not given) | 4.6 | 17.4 | -1.2 | 1.1 | 26.9 | -1.2 | x
CCOC(=O)c1c(-c2ccc(C)o2)csc1NC(=S)NC(=O)c1ccc(F)cc1 | -2.4 | 2.9 | -2.9 | 1.7 | -14.0 | 25.6 | x
CC1CCC(=NNc2ccc(C(F)(F)F)cc2[N+](=O)[O-])CC1 (stereo not given) | -3.6 | -4.3 | 0.7 | -1.1 | -10.8 | 43.0* | 25.8
CCCCCCc1nc2nc(Cl)c(Cl)nc2[nH]1 | x | x | x | 1.2 | x | -18.3 | x
COCCNC(=S)Nc1ccc2nsnc2c1 | 2.3 | -9.1 | -3.3 | 47.4 | -11.3 | -69.6 | x
N#CC(C(=O)c1ccccc1)=C1SCCS1 | 3.3 | -2.1 | -3.7 | 2.8 | 6.6 | 41.8* | 9.1
CC(=O)C1=C(O)C(=O)N(CC(=O)O)C1c1ccccc1Cl (stereo not given) | -1.8 | 8.5 | -2.1 | -3.7 | -7.4 | 0.7 | x
CCN1CCN(c2ccc([N+](=O)[O-])c(Sc3nc4ccccc4[nH]3)c2)CC1 | 7.9 | 0.5 | -9.5 | -0.9 | -10.3 | 41.3* | 17.9
Cc1ccccc1C(=O)Nc1ccc(-c2nnc(SC(C)C(=O)O)n2C)cc1 (stereo not given) | -11.0 | -4.3 | 4.1 | 1.2 | -13.2 | 41.0* | 16.0
CCS(=O)(=O)N1CCC(C(=O)N2CCc3ccccc3C2)CC1 | 9.0 | 1.1 | -1.9 | -11.0 | -3.7 | 44.1* | 76.7*
COc1ccc(NC(=O)Nc2ccc(N3CCOCC3)c3nonc23)c(OC)c1 | 7.6 | 11.0 | 3.4 | 14.1 | 14.0 | 44.0* | 11.0
COC(=O)c1cc(C#N)c(OC(C)C)nc1C | 1.9 | 0.2 | 7.4 | 0.8 | 5.6 | 5.7 | x
CCCNC(=O)c1n[nH]c2c1CC(C(C)(C)CC)CC2 (stereo not given) | -6.3 | 1.2 | x | 0.7 | 2.2 | 16.0 | x
O=C(CNC(=O)c1cccs1)NCC(=O)OCc1c(Cl)cccc1Cl | 1.7 | -6.1 | -1.1 | 2.8 | -6.7 | 8.2 | x
COc1cc([N+](=O)[O-])ccc1NC(=S)NNC(=O)c1ccc2c(c1)OCO2 | 11.6 | 6.2 | 6.2 | 1.2 | 33.7 | 10.1 | x
COc1ccc([N+](=O)[O-])cc1NC(=S)NC(=O)C(C)(C)C | 1.5 | 1.6 | 4.2 | -1.9 | -1.2 | 40.0* | 27.1
COc1ccc2oc(C(=O)OCC(=O)NCCc3ccc(S(N)(=O)=O)cc3)c(C)c2c1 | 4.0 | 8.1 | x | 0.9 | -7.3 | i | x
CC1=NN(c2ccccc2C)C(=O)C1 | x | x | x | 1.0 | x | 51.0* | 21.6
CCC(C)(C)NC(=O)C1CCCN1C(=O)NC1CCCCC1 (stereo not given) | -3.0 | 12.8 | -2.0 | -0.9 | 8.1 | 13.4 | x
Cc1ccc(-n2[nH]c(C)c(/C=N/Nc3ccc([N+](=O)[O-])cc3[N+](=O)[O-])c2=O)cc1 | -11.6 | -4.9 | -1.0 | 3.3 | -9.7 | 79.6* | 33.5
SMILES | SENP7 inh | SENP8 block-1 | Platelet DG rel | SENP1 inh | SENP6 block | SENP8 block-2 | SENP8 conf
O=c1cc(NCCO)c2ccccc2o1 | -1.5 | -1.4 | 1.3 | -1.1 | -16.8 | 9.0 | x
CC1CCN(C(=O)COC(=O)c2cc([N+](=O)[O-])ccc2N2CCOCC2)CC1 | 6.5 | -3.5 | 0.9 | 1.0 | -11.7 | 11.1 | x
N#CC1=C(N)Oc2n[nH]c(-c3cccs3)c2C1c1cccs1 (stereo not given) | 23.9 | 10.8 | 4.1 | -1.3 | 33.3 | 59.4* | 15.0
O=C(CCCCn1c(=O)[nH]c2ccccc2c1=O)N1CCN(c2ncccn2)CC1 | -1.2 | -1.6 | -11.5 | 0.8 | -1.4 | -5.8 | x
C/C(=N\Nc1ccc(S(=O)(=O)Nc2ccccc2)cc1[N+](=O)[O-])c1ccc(N2CCOCC2)cc1 | 7.5 | 8.4 | -0.6 | 1.2 | 0.5 | 43.8* | 14.7
Cc1c(Cl)cccc1NC(=S)NCCc1ccccn1 | 2.4 | 5.4 | -1.5 | 0.4 | -20.6 | 47.0* | 16.2
N#C/C(=C\Nc1ccc(Cl)cn1)S(=O)(=O)c1ccccc1 | 7.3 | -2.0 | 6.1 | -2.5 | 7.4 | -12.0 | x
CCN(CC)c1ccc(NC2CC(=O)N(CCc3ccc(OC)cc3)C2=O)cc1 (stereo not given) | 5.5 | 5.2 | -3.5 | -14.4 | 2.8 | 73.6* | 41.2
O=C(CCS(=O)(=O)Cc1ccccc1F)N1CCc2ccccc2C1 | -0.2 | 4.1 | 13.2 | 0.7 | 4.7 | 66.9* | 75.3*
CS(=O)(=O)N(CC(=O)NCC1CCCO1)c1ccc(F)c(Cl)c1 (stereo not given) | -12.3 | -6.3 | -1.0 | 1.4 | -9.3 | 51.2* | 7.2
COc1cc(/C=C(\C#N)c2nc3ccccc3[nH]2)cc(OC)c1O | x | x | 1.5 | -25.6 | x | -217.9 | x
Clc1ccc(Cn2ncc3c(N4CCCCC4)ncnc32)c(Cl)c1 | 4.9 | -1.4 | -46.9 | x | -3.3 | x | x
O=C1CN(c2ccc(Cl)cc2)C(=O)CN1NC(=S)Nc1ccc(Cl)cc1 | 5.9 | 2.2 | 10.7 | 2.2 | 13.1 | 42.7* | 11.6
N#Cc1nc(Cc2cccc3ccccc23)oc1N1CCCCC1 | -3.5 | -4.3 | -2.2 | -1.6 | -14.3 | 15.0 | x
O=C(NCCc1ccccc1)C(=O)NCC(c1ccco1)N1CCOCC1 (stereo not given) | -9.8 | -10.7 | -7.4 | 2.0 | -18.1 | 42.8* | 4.9
